# What was measured:
# Assay type in all cases: functional
# [1] = system: Saccharomyces cerevisiae; assay: The compound was evaluated for mean zone diameter (inhibition) against yeast at the concentration of 500 ug/mL
# How it was run: (§1)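 Disk diffusion: drug in methanol spotted on 6.2 mm paper disks (25 μL/disk), dried at room temperature, laid on seeded agar, rewet with 25 μL 10% aqueous Me₂SO; zones read after overnight incubation. Unbuffered acidic media (pH ca. 4.5–5.6). Panel of 21 yeasts and 21 filamentous fungi; zones of 0 mm excluded from means.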
# [2] = system: Nakaseomyces glabratus; assay: The compound was evaluated for zone inhibition against Torulopsis glabrata MY1062 using disk diffusion assay; 7 very hazy
# How it was run: (§2)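 Filter-paper disks (6.2 mm) loaded with 25 μL of a 250 μg/mL methanol solution, dried at room temperature, laid on seeded agar and rewet with 25 μL 10% aqueous Me₂SO. Media were unbuffered, pH ca. 4.5–5.6: potato dextrose agar for filamentous fungi, sabouraud dextrose agar for yeasts, unless noted. Inhibition zone diameter read after overnight incubation, ±1 mm. Zone edges scored fuzzy, slightly hazy, hazy or very hazy.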
# [3] = system: Naganishia albida; assay: The compound was evaluated for zone inhibition against Cryptococcus albidus MY1070 using disk diffusion assay; 9 very hazy
# How it was run: (§3)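 Disk diffusion: 25 μL of 250 μg/mL drug in methanol on 6.2 mm paper disks, dried at room temperature, placed on seeded agar and rewet with 25 μL 10% aqueous Me₂SO. Zones were read after overnight incubation, ±1 mm. Media were unbuffered, pH ca. 4.5–5.6: potato dextrose agar for filamentous fungi, Sabouraud dextrose for yeasts, unless YNB (76 mM ammonium sulfate, sole nitrogen source) or YED is named. Zone edges were scored fuzzy, slightly hazy, hazy or very hazy.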
# [4] = system: Trichoderma viride; assay: The compound was evaluated for zone inhibition against Trichoderma lignorum (MF3560) using disk diffusion assay; 13 Fuzzy edges; how it was run: as §2
# [5] = system: Cryptococcus neoformans; assay: The compound was tested for antifungal activity against Cryptococcus neoformans MY1051 using agar dilution assay
# How it was run: (§4)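 Standardized agar dilution on Kimmig agar with 5% glycerol. Detergents solubilized in 10% Me2SO; desoxycholate-stabilized amphotericin B diluted and titrated in sterile distilled water. Twofold dilutions in sterile distilled water gave final agar concentrations of 128 to 0.06 μg/mL. Error limit ±1 dilution stage.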
# [6] = system: Cryptococcus neoformans; assay: The compound was tested for antifungal activity against Cryptococcus neoformans MY1146 using agar dilution assay; how it was run: as §4
# [7] = system: Fusarium oxysporum; assay: The compound was evaluated for zone inhibition against Fusarium oxysporum (MF4014) using disk diffusion assay; 15 Fuzzy edges; how it was run: as §2
# [8] = system: Papiliotrema laurentii; assay: The compound was evaluated for zone inhibition against Cryptococcus laurentii MY1077 using disk diffusion assay; 9 hazy; how it was run: as §2
# [9] = system: Candida albicans; assay: The compound was tested for antifungal activity against Candida albicans MY1055 using agar dilution assay
# How it was run: (§5)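 Standardized agar dilution in Kimmig agar with 5% glycerol. Lysosomotropic detergents solubilized in 10% Me₂SO. Twofold serial dilutions in sterile distilled water gave final agar concentrations of 128 to 0.06 μg/mL. Stated error ±1 dilution stage.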
# [10] = system: Candida albicans; assay: The compound was tested for antifungal activity against Candida albicans My1029 using agar dilution assay; how it was run: as §5
# [11] = system: Papiliotrema laurentii; assay: The compound was evaluated for zone inhibition against Cryptococcus laurentii MY1074 using disk diffusion assay; 7 very hazy; how it was run: as §2
# [12] = system: Phoma; assay: The compound was evaluated for zone inhibition against Phoma sp (MF4332) using disk diffusion assay; 13 slightly hazy; how it was run: as §2
# [13] = system: Candida albicans; assay: The compound was tested for antifungal activity against Candida albicans MY1013 using agar dilution assay; how it was run: as §5
# [14] = system: Nakaseomyces glabratus; assay: The compound was tested for antifungal activity against Torulopsis glabrata MY1059 using agar dilution assay; how it was run: as §4
# [15] = system: Rhizomucor miehei; assay: The compound was evaluated for zone inhibition against Rhizomucor miehei (MF4784) using disk diffusion assay; 9 hazy; how it was run: as §2
# [16] = system: Ophiostoma ulmi; assay: The compound was evaluated for zone inhibition against Ceratocystis ulmi (MF4042) using disk diffusion assay; 12 slightly hazy; how it was run: as §3
# [17] = system: Papiliotrema laurentii; assay: The compound was evaluated for zone inhibition against Cryptococcus laurentii MY1073 using disk diffusion assay; how it was run: as §3
# [18] = system: Candida albicans; assay: The compound was tested for antifungal activity against Candida stellatoidea MY1017 using agar dilution assay; how it was run: as §4
# [19] = system: Saccharomyces cerevisiae; assay: The compound was evaluated for mean zone diameter (inhibition) against yeast at the concentration of 125 ug/mL
# How it was run: (§6)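 Filter-paper disk diffusion (6.2 mm disks) with drug in methanol at the stated level, 25 μL per disk. Disks were air-dried at room temperature, laid on seeded agar, rewet with 25 μL 10% aqueous Me₂SO and incubated overnight. Media were unbuffered, pH ca. 4.5–5.6. The panel was 21 yeasts and 21 filamentous fungi. Zones of 0 mm were excluded from means.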
# [20] = system: Penicillium; assay: The compound was evaluated for zone inhibition against Penicillium sp (MF5014) using disk diffusion assay; 17 slightly hazy; how it was run: as §2
# [21] = system: Penicillium; assay: The compound was evaluated for zone inhibition against Penicillium sp (MF5016) using disk diffusion assay; 18 Fuzzy edges; how it was run: as §2
# [22] = system: Trichoderma; assay: The compound was evaluated for zone inhibition against Trichoderma sp (MF4064) using disk diffusion assay; 16 Fuzzy edges; how it was run: as §2
# [23] = system: Candida albicans; assay: The compound was tested for antifungal activity against Candida albicans MY0992 using agar dilution assay; how it was run: as §5
# [24] = system: Cephalosporium; assay: The compound was evaluated for zone inhibition against Cephalosporium sp (MF4641) using disk diffusion assay; 12 slightly hazy; how it was run: as §3
# [25] = system: Kluyveromyces marxianus; assay: The compound was tested for antifungal activity against Candida pseudotropicalis MY1040 using agar dilution assay; how it was run: as §5
# [26] = system: Saccharomyces cerevisiae; assay: The compound was evaluated for mean zone diameter (inhibition) against yeast at the concentration of 250 ug/mL; how it was run: as §6
# [27] = system: Candida tropicalis; assay: The compound was tested for antifungal activity against Candida tropicalis MY1011 using agar dilution assay; how it was run: as §4
# [28] = system: Penicillium; assay: The compound was evaluated for zone inhibition against Penicillium sp (MF5020) using disk diffusion assay; 15 Fuzzy edges; how it was run: as §2
# [29] = system: Saccharomyces cerevisiae; assay: The compound was evaluated for zone inhibition against Saccharomyces cerevisiae MY410 using disk diffusion assay; how it was run: as §2
# [30] = system: Aspergillus fumigatus; assay: The compound was tested for antifungal activity against Aspergillus fumigatus MF4839 using agar dilution assay; how it was run: as §5
# [31] = system: Diutina rugosa; assay: The compound was tested for antifungal activity against Candida rugosa MY1022 using agar dilution assay; how it was run: as §5
# [32] = system: Saccharomyces cerevisiae; assay: The compound was tested for antifungal activity against Saccharomyces cerevisiae MY1027 using agar dilution assay; how it was run: as §4
# [33] = system: Kluyveromyces marxianus; assay: The compound was evaluated for zone inhibition against Candida pseudotropicalis MY1100 using disk diffusion assay; 19 slightly hazy; how it was run: as §3
# [34] = system: Cercospora beticola; assay: The compound was evaluated for zone inhibition against Cercospora beticola (MF4608) using disk diffusion assay; 8 hazy; how it was run: as §3
# [35] = system: Saccharomyces cerevisiae; assay: The compound was evaluated for mean zone diameter (inhibition) against yeast at the concentration of 62.5 ug/mL; how it was run: as §6
# [36] = system: Meyerozyma guilliermondii; assay: The compound was tested for antifungal activity against Candida guilliermondii MY1019 using agar dilution assay; how it was run: as §5
# [37] = system: Aspergillus flavus; assay: The compound was tested for antifungal activity against Aspergillus flavus MF0383 using agar dilution assay; how it was run: as §5
# [38] = system: Candida albicans; assay: The compound was tested for antifungal activity against Candida albicans MY1058 using agar dilution assay; how it was run: as §5
# [39] = system: Ustilago maydis; assay: The compound was evaluated for zone inhibition against Ustilago zeae (MF1996) using disk diffusion assay; 14 slightly hazy; how it was run: as §2
# [40] = system: Kluyveromyces marxianus; assay: The compound was evaluated for zone inhibition against Kluyveromyces fragilis MY1113 using disk diffusion assay; 15 slightly hazy; how it was run: as §2
# [41] = system: Candida parapsilosis; assay: The compound was tested for antifungal activity against Candida parapsilosis MY1010 using agar dilution assay; conditions: Lodderomyces parapsilosis; how it was run: as §5
# [42] = system: Candida tropicalis; assay: The compound was tested for antifungal activity against Candida tropicalis MY1012 using agar dilution assay; how it was run: as §4
# [43] = system: Candida parapsilosis; assay: The compound was tested for antifungal activity against Candida parapsilosis MY1009 using agar dilution assay; conditions: Lodderomyces parapsilosis; how it was run: as §5
# [44] = system: Saccharomyces cerevisiae; assay: The compound was evaluated for zone inhibition against Saccharomyces cerevisiae YED MY34 using disk diffusion assay; 8 slightly hazy; how it was run: as §2
# [45] = system: Pichia kudriavzevii; assay: The compound was tested for antifungal activity against Candida krusei MY1020 using agar dilution assay; how it was run: as §5
# [46] = system: Penicillium italicum; assay: The compound was tested for antifungal activity against Penicillium italicum MF2819 using agar dilution assay; how it was run: as §4
# [47] = system: Saccharomyces cerevisiae; assay: The compound was evaluated for mean zone diameter (inhibition) against yeast at the concentration of 1000 ug/mL; how it was run: as §1
smiles,measurement,setting,value
CCCCCCCCCCCCN1CCOCC1,Inhibition zone,[1],12.8 mm
same,Inhibition zone,[2],7 mm
same,Inhibition zone,[3],9 mm
same,Inhibition zone,[4],13 mm
same,MIC,[5],16 µg/mL
same,MIC,[6],32 µg/mL
same,Inhibition zone,[7],15 mm
same,Inhibition zone,[8],9 mm
same,MIC,[9],32 µg/mL
same,MIC,[10],32 µg/mL
same,Inhibition zone,[11],7 mm
same,Inhibition zone,[12],13 mm
same,MIC,[13],32 µg/mL
same,MIC,[14],64 µg/mL
same,Inhibition zone,[15],9 mm
same,Inhibition zone,[16],17 mm
same,Inhibition zone,[17],0 mm
same,MIC,[18],32 µg/mL
same,Inhibition zone,[19],10.2 mm
same,Inhibition zone,[20],17 mm
same,Inhibition zone,[21],18 mm
same,Inhibition zone,[22],16 mm
same,MIC,[23],64 µg/mL
same,Inhibition zone,[24],12 mm
same,MIC,[25],32 µg/mL
same,Inhibition zone,[26],11.4 mm
same,MIC,[27],32 µg/mL
same,Inhibition zone,[28],15 mm
same,Inhibition zone,[29],0 mm
same,MIC,[30],64 µg/mL
same,MIC,[31],32 µg/mL
same,MIC,[32],32 µg/mL
same,Inhibition zone,[33],19 mm
same,Inhibition zone,[34],8 mm
same,Inhibition zone,[35],8.6 mm
same,MIC,[36],32 µg/mL
same,MIC,[37],64 µg/mL
same,MIC,[38],32 µg/mL
same,Inhibition zone,[39],14 mm
same,Inhibition zone,[40],15 mm
same,MIC,[41],16 µg/mL
same,MIC,[42],16 µg/mL
same,MIC,[43],64 µg/mL
same,Inhibition zone,[44],8 mm
same,MIC,[45],32 µg/mL
same,MIC,[46],32 µg/mL
same,Inhibition zone,[47],19 mm

# From ChEMBL document CHEMBL1123822, “Lysosomotropic agents. 7. Broad-spectrum antifungal activity of lysosomotropic detergents” (1987)
